# Sampled rows, rich in hits. Any-hit rate of the full collection: about 2.6%.
# Mdm2 ligase inh – MDM2-luciferase reporter signal enhancers, primary screen, MDM2 E3 ligase inhibitor project, cell-based, luminescence, 1536-well; E3 ubiquitin-protein ligase Mdm2 (Homo sapiens), Q00987; signal enhancement, % at 5 µM; cell-based MDM2 ubiquitination luciferase reporter, 2 h; 0 = plate control, 100 = twice control, blank-subtracted; actives 0.11% (n = 210,000);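 active means signal enhancement of 30% or more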;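 further: luminescence tracks abundance of the self-degrading MDM2-luciferase fusion protein; higher signal means inhibition of MDM2 E3 ligase activity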
# Target sequence (Q00987 whole entry, looked up, the tested form may be a part): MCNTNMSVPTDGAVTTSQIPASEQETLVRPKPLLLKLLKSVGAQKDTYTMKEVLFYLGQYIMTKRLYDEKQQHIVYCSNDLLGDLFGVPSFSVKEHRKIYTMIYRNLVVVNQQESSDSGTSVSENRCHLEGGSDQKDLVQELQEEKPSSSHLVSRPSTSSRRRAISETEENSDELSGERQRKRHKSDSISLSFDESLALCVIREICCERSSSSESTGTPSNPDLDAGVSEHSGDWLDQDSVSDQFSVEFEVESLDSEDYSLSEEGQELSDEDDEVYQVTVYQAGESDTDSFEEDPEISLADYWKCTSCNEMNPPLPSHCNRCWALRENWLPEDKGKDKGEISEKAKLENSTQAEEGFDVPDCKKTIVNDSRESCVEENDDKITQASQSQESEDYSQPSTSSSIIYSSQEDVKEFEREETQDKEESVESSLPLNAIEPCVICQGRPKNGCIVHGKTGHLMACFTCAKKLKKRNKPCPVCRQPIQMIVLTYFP
#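 Test system: mammalian cells stably expressing self-ubiquitinating, self-degrading MDM2 E3–luciferase fusion; Amount: 2000 cells in each well; Medium: DMEM; Schedule: 4 h settle plus 2 h compound, 37 °C; Technique: SteadyLite luciferase luminescence after 15 min room-temperature reagent incubation; Benchmarks: plate control and blank wells.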
# HSV replic up – enhancers of HSV replication in host cells, fold increase, host cell viability. HSV replication augmentation in cells. maximum fold increase. actives 0.005% (n = 220,000); in the data active means maximum fold increase above about 1.5; inconclusive means no clear call, values can overlap the other calls; tested in PC3 cells
# Rad51 HR inh – human RAD51 strand exchange inhibitors, primary screen, biochemical, fluorescence | AID 1385, 2008 | actives 0.085% (n = 200,000) | DNA repair protein RAD51 homolog 1 (Homo sapiens), Q06609 | hRad51 DNA strand exchange, fluorescence dequenching | inhibition, % at 10 µM;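 active means inhibition above 40% at the single screening dose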;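 further: 0% = DMSO control wells and 100% = blanks with heterologous ssDNA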
#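 System: hRad51 filaments on single-stranded DNA; reagent: Fluorescein- and BHQ1-tagged 47-mer duplex; compound dosing: one concentration, 10 µM final; timing: filaments 15 min 37 °C, then compound 30 min; measured by: fluorescein emission 520 nm, excitation 485 nm; benchmarks: per-plate controls and blanks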
# HSF1 inhib – HSF1 inhibitors in luciferase reporter cells, primary screen, cell-based, NIH3T3, luminescence | NIH3T3-HGL HSE-luciferase, MG132-induced, luminescence 8 h; stronger effect = lower value | activity change, negative = inhibition, % at 7.5 µM (by protocol) | actives 0.77% (n = 300,000);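 active means more than half of replicate wells show activity change below -50%, luminescence cut by over half; inconclusive means some wells, but at most half, below -50%; inactive means no replicate well below -50%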;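 further: luciferase reports HSF-1 transcriptional activity via heat shock element; 0% = median of DMSO wells and -100% = zero luminescence signal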
# HSF-1 act – HSF-1 activators, primary screen, NIH3T3-HGL cells, MG132 stress, luminescence, single point | NIH3T3-HGL HSF-1 luciferase reporter, 8 h; 100% = twice DMSO control signal | activation, % at 9 µM | actives 1.7% (n = 300,000);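 active means mean replicate activation of at least 50% with a set share of replicates each reaching 50%; inconclusive means only one of those two conditions met; inactive means mean below 50% and too few replicates reaching it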;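 further: 0% = median of the neutral control wells and 100% = twice that signal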
# Hsp70 act – Hsp70 transcriptional activators, primary screen, cell-based, HeLa, Hsp70 promoter luciferase, luminescence, 10 µM | HeLa Hsp70 promoter luciferase reporter; scaled: vehicle 0, proteasome-inhibitor control 100% | activation, % at 10 µM | actives 0.04% (n = 200,000) | AID 1203, 2008;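 active means activation above the mean across all tested compounds plus 3 SD, cutoff set per campaign, cut at about 5.5% in these data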;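 further: 100% = MG132 at 30 µM as the positive control and 0% = DMSO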
# An asterisk follows results filed as active; i = inactive; ? = inconclusive; . = no result shown.
SMILES,Mdm2 ligase inh,HSV replic up,Rad51 HR inh,HSF1 inhib,HSF-1 act,Hsp70 act
CCC(=O)Nc1ccc(SC#N)cc1C,-16,i,-1,-5,-10,2
COc1c(Cl)cccc1-c1cn2ccc(C)cc2n1,-26,i,17,26,58*,.
N#CCC(=O)Nc1ccc(C(=O)NCc2ccccn2)cc1,-13,i,9,-2,-2,0
CCCCOc1ccc(S(=O)(=O)N2CCCCCC2)cc1,-19,i,8,37,66*,0
CC1CCN(c2ccccc2NC(=O)c2ccc([N+](=O)[O-])o2)CC1,.,.,.,0,-10,.
Cn1c(CNc2ccc(Br)cc2)nc2ccccc21,.,.,.,80,115*,.
Cc1cccc(NC(=S)N=Nc2c(O)[nH]c3ccccc23)c1,2,i,19,55,90*,0
CCc1ccc(-n2c(=O)c3c(C)c(C(=O)N(C)C)sc3n(CC(=O)NCc3ccco3)c2=O)cc1,-8,i,-5,-9,0,0
COc1ccc(-c2nsc3c(N4CCCCC4C)ncnc23)cc1 (stereo not drawn),-85,i,-7,-95*,-96,-1
CCN(CC)C(=O)Cc1c(O)c2ccccc2[nH]c1=O,-2,i,3,-4,-1,.
CCN(CC)CCNCc1cc(Cl)ccc1OCc1ccccc1F,-24,i,-5,-61*,-71,0
COc1c([N+](=O)[O-])c(=O)oc2ccccc12,-16,i,-3,-72*,-79,0
N#Cc1c(-c2ccc(F)cc2)ccnc1N1CCOCC1,-19,i,-4,0,10,0
CCn1c2ccccc2c2cc(NC(=O)CSc3nnc(-c4ccc(OC)c(OC)c4)n3N)ccc21,-33,i,9,-2,5,0
CC(C)CCN(CCC(C)C)C(=O)Cc1c(O)c2ccccc2[nH]c1=O,-4,i,17,22,53*,.
Cc1ccc(NC(=S)c2nc3ccccc3s2)cc1,-61,i,12,-65*,-70,0
CCOc1ncccc1C(=O)N(C)CC1COc2ccccc2O1 (stereo not drawn),-22,i,-3,97,175*,0
O=[N+]([O-])c1ccc(C(O)CSC(=S)N2CCCCC2)cc1 (stereo not drawn),.,.,.,34,70*,.
CC(C)(C)C(=O)Nc1sc2c(c1C#N)CCN(Cc1ccccc1)C2,.,.,.,18,57*,.
C=CCN(CC=C)c1cnn(-c2nc3ccccc3[nH]2)c(=O)c1Cl,-46,i,.,28,?,0
CCC(Sc1nc2n[nH]c(C)c2c(=N)n1-c1ccc(C)c(Cl)c1)C(=O)N1CCOCC1 (stereo not drawn),-11,i,2,17,56*,0
CC(=Nc1ccc(Br)cc1)c1sc2ccccc2c1O,-17,?,.,42,60*,.
Cc1cc2cc(CN(Cc3cccs3)C(=S)NCc3ccco3)c(=O)[nH]c2cc1C,-19,i,-9,19,63*,0
O=C(O)c1cccc(NC(=S)NC(=O)c2ccc(-c3ccccc3)cc2)c1,-30,i,3,-58*,-67,0
CCN1CN(Cc2ccco2)CNC1=S,-3,i,-11,-6,-9,0
COc1cc(NC(=O)CSc2nnc(-c3ccncc3)o2)cc(OC)c1OC,.,.,.,-3,19,.
CN1C(=O)C2C(c3ccc(N(C)C)cc3)=NN(Cc3ccccc3)C2C1=O (stereo not drawn),-4,i,-8,29,75*,0
Oc1c(Br)cc(Br)cc1C=Nc1cccc2ncccc12,.,.,.,37,62*,.
CCn1c(=O)cc(SCC(=O)N2CCN(c3ccccc3F)CC2)c2ccccc21,-17,i,-1,17,54*,0
O=[N+]([O-])c1ccc(/C=N/N=C/c2ccc([N+](=O)[O-])o2)o1,77*,i,-5,.,.,0

# Screens as filed in PubChem BioAssay.
